According to ChEMBL document CHEMBL3621200, “Toward the discovery of dual HCMV-VZV inhibitors: Synthesis, structure activity relationship analysis, and cytotoxicity studies of long chained 2-uracil-3-yl-N-(4-phenoxyphenyl)acetamides” (Bioorg Med Chem, 2015):
Calls of active or inactive are those of the source. The rule behind the calls is not given here.

Columns and labels:
Human betaherpesvirus 5 [1] = assay: Antiviral activity against human cytomegalovirus Davis infected in HEL cells assessed as reduction in viral plaque formation; assay type: functional, organism-based; details: Human betaherpesvirus 5, Davis
Summary of the method: (§1)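 Confluent HEL fibroblasts were infected with 100 PFU of HCMV in the presence of varying compound concentrations. Plaques were counted once plaque formation was complete in untreated infected controls.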

[2] = Cytotoxicity against Varicella zoster virus infected HEL cells assessed as alteration of cell morphology incubated for 3 days by microscopy; assay type: cell-based; details: human, HEL cells infected with Varicella zoster virus
Summary of the method: (§2)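 Cytotoxicity was given as the minimum cytotoxic concentration (MCC): the compound concentration causing a microscopically detectable change in HEL cell morphology.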

Human alphaherpesvirus 2 = assay: Antiviral activity against HSV2 Lyons; assay type: functional, organism-based
Summary of the method: (§3)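 Confluent cell monolayers in 96-well plates were inoculated with 100 CCID50 of virus together with varying compound concentrations. Cytopathicity was scored once it reached completion in untreated infected controls.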

[3] = tested on: Human herpesvirus 2 strain G; assay: Antiviral activity against HSV2 G Lyons; assay type: functional, organism-based
Influenza B virus = assay: Antiviral activity against Influenza B virus; assay type: functional, organism-based
Summary of the method: (§4)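 Confluent cell monolayers (HEL, Vero, HeLa or MDCK) in 96-well plates were infected with 100 CCID50 of virus in the presence of varying compound concentrations. Cytopathicity was scored once it reached completion in untreated infected controls.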

[4] = Cytotoxicity against human cytomegalovirus infected HEL cells assessed as alteration of cell morphology incubated for 3 days by microscopy; assay type: cell-based; details: HEL cells infected with human cytomegalovirus; summary of the method: as §2
Sindbis virus = assay: Antiviral activity against Sindbis virus; assay type: functional, organism-based
[5] = tested on: Human immunodeficiency virus 2; assay: Antiviral activity against HIV2 ROD infected in human CEM cells assessed as reduction in virus- induced cytopathicity incubated for 4 to 5 days by microscopy based virus syncytium formation assay; assay type: functional, organism-based; details: ISOLATE ROD, CCRF-CEM
Summary of the method: (§5)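 CEM cells at ~3 × 10^5 cells/mL, infected with 100 CCID50 of HIV per mL in the presence of compound dilutions. Incubated 4–5 days at 37 °C in humidified CO2. Syncytium (giant cell) formation scored by microscopy.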

[6] = tested on: Mammalian orthoreovirus 1; assay: Antiviral activity against Reovirus 1; assay type: functional
Punta Toro virus = assay: Antiviral activity against Punta Toro virus; assay type: functional, organism-based
[7] = tested on: Human immunodeficiency virus 1; assay: Antiviral activity against HIV1 3B infected in human CEM cells assessed as reduction in virus- induced cytopathicity incubated for 4 to 5 days by microscopy based virus syncytium formation assay; assay type: functional, organism-based; details: CCRF-CEM; summary of the method: as §5
Human alphaherpesvirus 1 = assay: Antiviral activity against HSV1 KOS; assay type: functional, organism-based; summary of the method: as §3
Vaccinia virus = assay: Antiviral activity against Vaccinia virus Lederle; assay type: functional, organism-based; details: Orthopoxvirus vaccinia; summary of the method: as §4
HEL [8] = assay: Cytotoxicity against Varicella zoster virus infected HEL cells assessed as cell growth inhibition incubated for 3 days by coulter counter method; details: human, 72 h
HEL [9] = assay: Cytotoxicity against human cytomegalovirus infected HEL cells assessed as cell growth inhibition incubated for 3 days by coulter counter method; assay type: cell-based; details: 72 h
Summary of the method: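 HEL cells were seeded at 5 × 10^3 cells/well and left to adhere and proliferate for 24 h, then compound-containing medium was added. After 3 days at 37 °C, cells were counted with a Coulter counter.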

Influenza A virus H3N2 = assay: Antiviral activity against Influenza A virus H3N2; assay type: functional, organism-based; summary of the method: as §4
Influenza A virus = assay: Antiviral activity against Influenza A virus H1N1; assay type: functional, organism-based; summary of the method: as §4
Human respirovirus 3 = assay: Antiviral activity against Parainfluenza 3 virus; assay type: functional, organism-based
Feline coronavirus = assay: Antiviral activity against Feline coronavirus; assay type: functional, organism-based
[10] = tested on: Vesicular stomatitis virus; assay: Antiviral activity against Vesicular stomatitis virus; assay type: functional, organism-based; summary of the method: as §4
Coxsackievirus B4 = assay: Antiviral activity against Human coxsackievirus B4; assay type: functional, organism-based
Human betaherpesvirus 5 [11] = assay: Antiviral activity against human cytomegalovirus AD169 infected in HEL cells assessed as reduction in viral plaque formation; assay type: functional, organism-based; details: Human betaherpesvirus 5, AD169, HEL; summary of the method: as §1
[12] = Selectivity index, ratio of CC50 for human cytomegalovirus AD169 infected HEL cells to EC50 for human cytomegalovirus AD169; assay type: toxicity, cell-based; details: HEL cells infected with human cytomegalovirus AD169, read-out: Ratio CC50/EC50
[13] = Selectivity index, ratio of CC50 for human cytomegalovirus Davis infected HEL cells to EC50 for human cytomegalovirus Davis; assay type: toxicity, cell-based; details: HEL cells infected with human cytomegalovirus Davis, read-out: Ratio CC50/EC50

O=C(Cn1c(=O)ccn(CCCOc2ccc(Br)cc2)c1=O)Nc1ccc(Oc2ccccc2)cc1
EC50 (Human betaherpesvirus 5 [1]): 3.9 µM
MCC at 72 h [2]: ≥ 100 µM
inhibition (Human alphaherpesvirus 2): inactive
inhibition [3]: inactive
inhibition (Influenza B virus): inactive
MCC at 72 h [4]: ≥ 100 µM
inhibition (Sindbis virus): inactive
inhibition [5]: inactive
inhibition [6]: inactive
inhibition (Punta Toro virus): inactive
inhibition [7]: inactive
inhibition (Human alphaherpesvirus 1): inactive
inhibition (Vaccinia virus): inactive
CC50 (HEL [8]): 15.2 µM
CC50 (HEL [9]): 15.2 µM
inhibition (Influenza A virus H3N2): inactive
inhibition (Influenza A virus): inactive
inhibition (Human respirovirus 3): inactive
inhibition (Feline coronavirus): inactive
inhibition [10]: inactive
inhibition (Coxsackievirus B4): inactive

O=C(Cn1c(=O)ccn(CCCCCCCCOc2ccc(Br)cc2)c1=O)Nc1ccc(Oc2ccccc2)cc1
EC50 (Human betaherpesvirus 5 [1]): < 0.032 µM
MCC at 72 h [2]: 0.8 µM
inhibition (Human alphaherpesvirus 2): inactive
inhibition [3]: inactive
inhibition (Influenza B virus): inactive
MCC at 72 h [4]: ≥ 0.16 µM
EC50 (Human betaherpesvirus 5 [11]): < 0.032 µM
inhibition (Sindbis virus): inactive
inhibition [5]: inactive
inhibition [6]: inactive
inhibition (Punta Toro virus): inactive
inhibition [7]: inactive
inhibition (Human alphaherpesvirus 1): inactive
inhibition (Vaccinia virus): inactive
CC50 (HEL [8]): 11.7 µM
inhibition (Influenza A virus H3N2): inactive
inhibition (Influenza A virus): inactive
inhibition (Human respirovirus 3): inactive
inhibition (Feline coronavirus): inactive
inhibition [10]: inactive
inhibition (Coxsackievirus B4): inactive

O=c1[nH]c(=O)n([C@H]2C[C@H](O)[C@@H](CO)O2)cc1/C=C/Br [BRIVUDINE]
MCC at 72 h [2]: > 300 µM
CC50 (HEL [8]): ≥ 79.3 µM

O=C(Cn1c(=O)ccn(CCCCCOc2ccc(-c3ccccc3)cc2)c1=O)Nc1ccc(Oc2ccccc2)cc1
EC50 (Human betaherpesvirus 5 [1]): 1.04 µM
MCC at 72 h [2]: 100 µM
inhibition (Human alphaherpesvirus 2): inactive
inhibition [3]: inactive
inhibition (Influenza B virus): inactive
MCC at 72 h [4]: 20 µM
EC50 (Human betaherpesvirus 5 [11]): 0.51 µM
inhibition (Sindbis virus): inactive
inhibition [5]: inactive
inhibition [6]: inactive
inhibition (Punta Toro virus): inactive
inhibition [7]: inactive
inhibition (Human alphaherpesvirus 1): inactive
inhibition (Vaccinia virus): inactive
CC50 (HEL [9]): 2.8 µM
inhibition (Influenza A virus H3N2): inactive
inhibition (Influenza A virus): inactive
inhibition (Human respirovirus 3): inactive
inhibition (Feline coronavirus): inactive
inhibition [10]: inactive
inhibition (Coxsackievirus B4): inactive

O=C(Cn1c(=O)ccn(CCCCCCOc2ccc(Br)cc2)c1=O)Nc1ccc(Oc2ccccc2)cc1
EC50 (Human betaherpesvirus 5 [1]): 0.2 µM
MCC at 72 h [2]: 4 µM
inhibition (Human alphaherpesvirus 2): inactive
inhibition [3]: inactive
inhibition (Influenza B virus): inactive
MCC at 72 h [4]: 4 µM
EC50 (Human betaherpesvirus 5 [11]): 0.29 µM
inhibition (Sindbis virus): inactive
inhibition [5]: inactive
inhibition [6]: inactive
inhibition (Punta Toro virus): inactive
inhibition [7]: inactive
inhibition (Human alphaherpesvirus 1): inactive
inhibition (Vaccinia virus): inactive
CC50 (HEL [8]): 11.7 µM
CC50 (HEL [9]): 11.7 µM
inhibition (Influenza A virus H3N2): inactive
inhibition (Influenza A virus): inactive
inhibition (Human respirovirus 3): inactive
inhibition (Feline coronavirus): inactive
inhibition [10]: inactive
inhibition (Coxsackievirus B4): inactive

O=C(Cn1c(=O)ccn(CCCCOc2ccc(Br)cc2)c1=O)Nc1ccc(Oc2ccccc2)cc1
EC50 (Human betaherpesvirus 5 [1]): 1.64 µM
MCC at 72 h [2]: > 100 µM
inhibition (Human alphaherpesvirus 2): inactive
inhibition [3]: inactive
inhibition (Influenza B virus): inactive
MCC at 72 h [4]: ≥ 20 µM
EC50 (Human betaherpesvirus 5 [11]): 1.79 µM
inhibition (Sindbis virus): inactive
inhibition [5]: inactive
inhibition [6]: inactive
inhibition (Punta Toro virus): inactive
inhibition [7]: inactive
inhibition (Human alphaherpesvirus 1): inactive
inhibition (Vaccinia virus): inactive
CC50 (HEL [8]): 7.7 µM
CC50 (HEL [9]): 7.7 µM
inhibition (Influenza A virus H3N2): inactive
inhibition (Influenza A virus): inactive
inhibition (Human respirovirus 3): inactive
inhibition (Feline coronavirus): inactive
inhibition [10]: inactive
inhibition (Coxsackievirus B4): inactive

CN(C(=O)Cn1c(=O)ccn(CCCCCOc2ccc(Br)cc2)c1=O)c1ccc(Oc2ccccc2)cc1
EC50 (Human betaherpesvirus 5 [1]): 1.29 µM
MCC at 72 h [2]: ≥ 100 µM
inhibition (Human alphaherpesvirus 2): inactive
inhibition [3]: inactive
inhibition (Influenza B virus): inactive
MCC at 72 h [4]: ≥ 4 µM
EC50 (Human betaherpesvirus 5 [11]): 0.98 µM
inhibition (Sindbis virus): inactive
inhibition [5]: inactive
inhibition [6]: inactive
inhibition (Punta Toro virus): inactive
inhibition [7]: inactive
inhibition (Human alphaherpesvirus 1): inactive
inhibition (Vaccinia virus): inactive
CC50 (HEL [8]): 6 µM
CC50 (HEL [9]): 6.1 µM
inhibition (Influenza A virus H3N2): inactive
inhibition (Influenza A virus): inactive
inhibition (Human respirovirus 3): inactive
inhibition (Feline coronavirus): inactive
inhibition [10]: inactive
inhibition (Coxsackievirus B4): inactive

O=C(Cn1c(=O)ccn(CCCCCOc2ccc(Br)cc2)c1=O)Nc1ccc(Oc2ccccc2)cc1
selectivity ratio [12]: 9
EC50 (Human betaherpesvirus 5 [1]): 0.97 µM
MCC at 72 h [2]: > 100 µM
inhibition (Human alphaherpesvirus 2): inactive
inhibition [3]: inactive
inhibition (Influenza B virus): inactive
MCC at 72 h [4]: 20 µM
inhibition (Sindbis virus): inactive
inhibition [5]: inactive
inhibition [6]: inactive
inhibition (Punta Toro virus): inactive
inhibition [7]: inactive
inhibition (Human alphaherpesvirus 1): inactive
inhibition (Vaccinia virus): inactive
CC50 (HEL [8]): 8.7 µM
selectivity ratio [13]: 9
CC50 (HEL [9]): 8.7 µM
inhibition (Influenza A virus H3N2): inactive
inhibition (Influenza A virus): inactive
inhibition (Human respirovirus 3): inactive
inhibition (Feline coronavirus): inactive
inhibition [10]: inactive
inhibition (Coxsackievirus B4): inactive

O=C(Cn1c(=O)ccn(CCCCCOc2cccc(Br)c2)c1=O)Nc1ccc(Oc2ccccc2)cc1
EC50 (Human betaherpesvirus 5 [1]): 3.1 µM
MCC at 72 h [2]: > 100 µM
inhibition (Human alphaherpesvirus 2): inactive
inhibition [3]: inactive
inhibition (Influenza B virus): inactive
MCC at 72 h [4]: ≥ 100 µM
EC50 (Human betaherpesvirus 5 [11]): 2 µM
inhibition (Sindbis virus): inactive
inhibition [5]: inactive
inhibition [6]: inactive
inhibition (Punta Toro virus): inactive
inhibition [7]: inactive
inhibition (Human alphaherpesvirus 1): inactive
inhibition (Vaccinia virus): inactive
CC50 (HEL [9]): 6.3 µM
inhibition (Influenza A virus H3N2): inactive
inhibition (Influenza A virus): inactive
inhibition (Human respirovirus 3): inactive
inhibition (Feline coronavirus): inactive
inhibition [10]: inactive
inhibition (Coxsackievirus B4): inactive

N#Cc1ccc(OCCCCCn2ccc(=O)n(CC(=O)Nc3ccc(Oc4ccccc4)cc3)c2=O)cc1
EC50 (Human betaherpesvirus 5 [1]): 0.44 µM
MCC at 72 h [2]: > 100 µM
inhibition (Human alphaherpesvirus 2): inactive
inhibition [3]: inactive
inhibition (Influenza B virus): inactive
MCC at 72 h [4]: ≥ 4 µM
EC50 (Human betaherpesvirus 5 [11]): 0.53 µM
inhibition (Sindbis virus): inactive
inhibition [5]: inactive
inhibition [6]: inactive
inhibition (Punta Toro virus): inactive
inhibition [7]: inactive
inhibition (Human alphaherpesvirus 1): inactive
inhibition (Vaccinia virus): inactive
CC50 (HEL [9]): 4.9 µM
inhibition (Influenza A virus H3N2): inactive
inhibition (Influenza A virus): inactive
inhibition (Human respirovirus 3): inactive
inhibition (Feline coronavirus): inactive
inhibition [10]: inactive
inhibition (Coxsackievirus B4): inactive
